ChEMBL document CHEMBL1122124, “Synthesis and immunoadjuvant activities of 2-acetamido-5-O-acetyl-6-O-acyl-2-deoxy-3-O-[(R)-2-propionyl-L-alanyl-D- isoglutamine]-D-glucofuranoses as potential prodrug forms of 6-O-Acyl Derivatives of N-acetylmuramyl dipeptide” (1982)

How the values were obtained:
Type in all cases: functional
Mus musculus [1] = species: Mus musculus; assay: Tested for antibody response of mice injected with Bovine serum Albumin(BSA) at 50 ug/dose in experiment 5
Mus musculus [2] = species: Mus musculus; assay: Tested for antibody response of mice injected with Bovine serum Albumin(BSA) at 5 ug/dose in experiment 1
Mus musculus [3] = species: Mus musculus; assay: Tested for antibody response of mice injected with Bovine serum Albumin(BSA) at 5 ug/dose in experiment 5
Summary of the method: (§1)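 Female ICR/Ha mice, 5–6 weeks old, groups of six, given one subcutaneous injection between the shoulders of 0.25 mL PBS containing 100 μg BSA monomer plus analogue (dissolved or sonicated). Boosted at day 21 with 100 μg BSA alone, bled at day 31. Anti-BSA passive hemagglutination was run on sheep-RBC-adsorbed sera with twofold dilutions on BSA-coated sheep cells. Result is the group geometric mean reciprocal titer.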

Mus musculus [4] = species: Mus musculus; assay: Tested for antibody response in mice injected with various Hepatitis B Vaccine at 50 ug/dose in experiment 1
Summary of the method: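 Female 5-week-old ICR mice, groups of 20, injected subcutaneously with 0.5 mL holding 1.25 μg aqueous hepatitis B vaccine (plasma-derived) mixed with 50 μg analogue in PBS (pH 7.5). Controls were aqueous vaccine alone and alum-adsorbed vaccine at 1.25 μg. Mice bled from vena cava at 6 weeks. Anti-HBs measured by radioimmunoassay; geometric mean titer reported as reciprocal serum dilution, plus responder count.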

Mus musculus [5] = species: Mus musculus; assay: Tested for antibody response of mice injected with Bovine serum Albumin(BSA) at 50 ug/dose in experiment 1; summary of the method: as §1
Mus musculus [6] = species: Mus musculus; assay: Tested for antibody response of mice injected with Bovine serum Albumin(BSA) at 5 ug/dose in experiment 6; summary of the method: as §1
Mus musculus [7] = species: Mus musculus; assay: Tested for antibody response of mice injected with Bovine serum Albumin(BSA) at 50 ug/dose in experiment 6
Mus musculus [8] = species: Mus musculus; assay: Tested for antibody response of mice injected with Bovine serum Albumin(BSA) at 50 ug/dose in experiment 2; summary of the method: as §1
Mus musculus [9] = species: Mus musculus; assay: Tested for antibody response of mice injected with Bovine serum Albumin(BSA) at 50 ug/dose in experiment 4
Mus musculus [10] = species: Mus musculus; assay: Tested for antibody response of mice injected with Bovine serum Albumin(BSA) at 50 ug/dose in experiment 3; summary of the method: as §1

Row | Compound | Geometric mean (Mus musculus [1]) | Geometric mean (Mus musculus [2]) | Geometric mean (Mus musculus [3]) | Geometric mean (Mus musculus [4]) | Geometric mean (Mus musculus [5]) | Geometric mean (Mus musculus [6]) | Geometric mean (Mus musculus [7]) | Geometric mean (Mus musculus [8]) | Geometric mean (Mus musculus [9]) | Geometric mean (Mus musculus [10])
1 | CCCCCCCCCCCCCCCCCC(=O)OCC(OC(C)=O)C1OC(O)C(NC(C)=O)C1OC(C)C(=O)N[C@@H](C)C(=O)NC(CCC(=O)O)C(N)=O (stereo not given in full) | 215.51 | 28.12 | 107.76 | 69.6 | 1408.52 | – | – | – | – | –
2 | COC1OC(C(O)CO)C(OC(C)C(=O)N[C@@H](C)C(=O)NC(CCC(=O)O)C(N)=O)C1NC(C)=O (stereo not given in full) | – | 10.7 | – | – | 10.7 | – | – | – | – | –
3 | CCCCCCCCCCCCCCCCCC(=O)NCC1OC(O)C(NC(C)=O)C(O[C@H](C)C(=O)N[C@@H](C)C(=O)NC(CCC(=O)O)C(N)=O)C1O (stereo not given in full) | – | <3 | – | – | <3 | – | – | – | – | –
4 | CC(=O)NCC1OC(O)C(NC(C)=O)C(O[C@H](C)C(=O)N[C@@H](C)C(=O)NC(CCC(=O)O)C(N)=O)C1O (stereo not given in full) | – | 6.17 | – | – | 7.78 | – | – | – | – | –
5 | CC(=O)NC1C(O)OC(COC(C)=O)C(OC(C)=O)C1O[C@H](C)C(=O)N[C@@H](C)C(=O)NC(CCC(=O)O)C(N)=O (stereo not given in full) | – | 4.36 | – | – | 384 | – | – | – | – | –
6 | CCCCCCCCCCCCCCCCCCCCCC(=O)OC(C)(C)C(=O)OCC1OC(O)C(NC(C)=O)C(O[C@H](C)C(=O)N[C@@H](C)C(=O)NC(CCC(=O)O)C(N)=O)C1O (stereo not given in full) | – | 431 | – | – | 768 | 823.12 | 716.57 | – | – | –
7 | CCCCCCCCCCCCCCCCCCCCCC(=O)OC(C)(C)C(=O)OCC(OC(C)=O)C1OC(O)C(NC(C)=O)C1OC(C)C(=O)N[C@@H](C)C(=O)NC(CCC(=O)O)C(N)=O (stereo not given in full) | – | 543.06 | – | 303.6 | 215.51 | – | – | – | – | –
8 | CCCCCCCCCCCCCCCCCC(=O)OCC1OC(O)C(NC(C)=O)C(O[C@H](C)C(=O)N[C@@H](C)C(=O)NC(CCC(=O)O)C(N)=O)C1O (stereo not given in full) | – | 271.53 | – | – | 995.97 | – | – | – | – | –
9 | CC(=O)NC1C(O)OC(C(COC(C)=O)OC(C)=O)C1OC(C)C(=O)N[C@@H](C)C(=O)NC(CCC(=O)O)C(N)=O (stereo not given in full) | – | 31.12 | – | 38.1 | 271.53 | 13.08 | 113.49 | – | – | –
10 | CC(=O)N[C@H]1C(O)O[C@H](CO)[C@@H](O)[C@@H]1O[C@H](C)C(=O)N[C@@H](C)C(=O)N[C@H](CCC(=O)O)C(N)=O (stereo not given in full) [MURAMYL DIPEPTIDE] | 28.26 | 28.12 | <3 | – | 592.21 | – | 179.14 | 215.51 | 1536 | 241.9
